Calls of active or inactive are those of the source. The calls are words filed in the database; no cut-off is given here.
Columns and labels:
[1] = biological target: T1, Serine/threonine-protein kinase B-raf (Homo sapiens, UniProt P15056); experiment: Induction of N-terminal 6x-His-tagged BRAF (unknown origin) dimer formation expressed in baculovirus infected Sf9 insect cells co-expressing mouse p50cdc37 at 15 uM by sedimentation velocity method
[2] = biological target: T1, Serine/threonine-protein kinase B-raf; experiment: Induction of N-terminal 6x-His-tagged BRAF (unknown origin) dimer formation expressed in baculovirus infected Sf9 insect cells co-expressing mouse p50cdc37 at 200 uM measured after trypsin digestion for 30 mins by coomassie blue staining-based SDS-PAGE method
[3] = biological target: Serine/threonine-protein kinase B-raf (Homo sapiens, UniProt P15056, V600E); experiment: Inhibition of N-terminal 6x-His-tagged BRAF V600E mutant (unknown origin) expressed in baculovirus infected Sf9 insect cells co-expressing mouse p50cdc37 using C-terminal His-tagged/N-terminal GST-tagged full length human MEK1 as substrate after 1 hr by ELISA
Chain of Serine/threonine-protein kinase B-raf (Homo sapiens, UniProt P15056, V600E) (P15056 2-766 V600E limits assumed): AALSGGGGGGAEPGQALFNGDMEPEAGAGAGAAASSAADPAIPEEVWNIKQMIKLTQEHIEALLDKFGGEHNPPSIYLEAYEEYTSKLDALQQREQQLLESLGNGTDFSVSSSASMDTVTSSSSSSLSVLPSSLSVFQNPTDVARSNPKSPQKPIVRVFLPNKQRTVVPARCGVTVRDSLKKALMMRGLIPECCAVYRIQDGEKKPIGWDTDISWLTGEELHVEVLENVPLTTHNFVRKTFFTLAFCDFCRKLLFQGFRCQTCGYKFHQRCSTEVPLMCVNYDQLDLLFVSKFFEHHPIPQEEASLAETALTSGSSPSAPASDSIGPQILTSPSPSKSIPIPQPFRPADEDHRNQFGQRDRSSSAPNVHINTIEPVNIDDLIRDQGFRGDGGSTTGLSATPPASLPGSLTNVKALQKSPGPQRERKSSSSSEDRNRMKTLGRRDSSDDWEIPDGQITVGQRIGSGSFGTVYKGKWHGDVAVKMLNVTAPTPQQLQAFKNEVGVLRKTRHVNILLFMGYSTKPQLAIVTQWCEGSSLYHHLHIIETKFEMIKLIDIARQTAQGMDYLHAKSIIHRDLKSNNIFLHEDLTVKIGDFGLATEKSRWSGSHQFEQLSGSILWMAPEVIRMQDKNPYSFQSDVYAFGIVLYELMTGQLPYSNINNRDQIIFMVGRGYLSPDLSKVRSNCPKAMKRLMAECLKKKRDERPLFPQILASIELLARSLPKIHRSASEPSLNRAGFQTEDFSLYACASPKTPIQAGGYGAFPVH
In short: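 ELISA: GST-MEK1 bound to glutathione-coated plate 1 h, room temperature. Insect-cell His-BRAF V600E (1:1000 dilution) preincubated with inhibitor 1 h, room temperature, then reacted with 100 μM ATP in 50 mM HEPES pH 7.0, 200 mM NaCl, 20 mM MgCl2, 30 min, 37 °C. Anti-pMEK S217/S221, HRP secondary, chemiluminescence. Duplicate or triplicate, min–max normalized, log(inhibitor)-response IC50.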

[4] = biological target: T1, Serine/threonine-protein kinase B-raf; experiment: Inhibition of N-terminal 6x-His-tagged BRAF kinase domain (unknown origin) expressed in baculovirus infected Sf9 insect cells co-expressing mouse p50cdc37 using C-terminal His-tagged/N-terminal GST-tagged full length human MEK1 as substrate after 1 hr by ELISA
In short: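 His-tagged BRAF kinase domain (residues 442–724, WT or V600E) was preincubated with inhibitor 1 h at room temperature in 50 mM HEPES pH 7.0, 50 mM NaCl. It was then added to GST-MEK1 bound on glutathione plates, with 100 μM ATP final in 50 mM HEPES pH 7.0, 200 mM NaCl, 20 mM MgCl2, for 30 min at 37 °C. Phospho-MEK (S217/S221) was read by chemiluminescent ELISA. Curves run in duplicate/triplicate, min–max normalized, IC50 from log(inhibitor)–response fit.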

[5] = system: Serine/threonine-protein kinase B-raf (Homo sapiens), P15056 [V600E]; experiment: Induction of N-terminal 6x-His-tagged BRAF V600E mutant (unknown origin) dimer formation expressed in baculovirus infected Sf9 insect cells co-expressing mouse p50cdc37 at 10 uM by sedimentation velocity method
Chain of Serine/threonine-protein kinase B-raf (Homo sapiens), P15056 [V600E] (P15056 whole entry V600E): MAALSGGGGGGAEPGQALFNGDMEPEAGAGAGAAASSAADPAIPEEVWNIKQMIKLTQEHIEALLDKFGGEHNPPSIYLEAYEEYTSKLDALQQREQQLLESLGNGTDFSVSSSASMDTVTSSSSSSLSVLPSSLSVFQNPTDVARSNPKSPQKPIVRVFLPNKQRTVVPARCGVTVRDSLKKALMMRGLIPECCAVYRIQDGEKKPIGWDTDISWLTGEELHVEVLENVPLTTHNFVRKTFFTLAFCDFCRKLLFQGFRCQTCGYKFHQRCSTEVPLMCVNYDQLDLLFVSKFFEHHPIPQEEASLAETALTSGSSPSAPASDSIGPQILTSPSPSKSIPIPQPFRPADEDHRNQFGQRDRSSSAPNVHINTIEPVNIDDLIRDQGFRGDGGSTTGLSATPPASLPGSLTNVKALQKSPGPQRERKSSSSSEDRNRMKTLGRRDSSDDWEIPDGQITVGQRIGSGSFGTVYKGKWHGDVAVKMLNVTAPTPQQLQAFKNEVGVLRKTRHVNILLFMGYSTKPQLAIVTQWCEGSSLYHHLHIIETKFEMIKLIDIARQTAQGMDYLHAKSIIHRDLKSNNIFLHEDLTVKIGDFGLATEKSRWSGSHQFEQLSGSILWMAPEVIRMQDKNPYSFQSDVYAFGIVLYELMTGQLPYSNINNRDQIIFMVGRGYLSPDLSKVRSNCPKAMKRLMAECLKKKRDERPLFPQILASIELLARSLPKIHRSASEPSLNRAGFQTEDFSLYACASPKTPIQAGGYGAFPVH

[6] = biological target: T1, Serine/threonine-protein kinase B-raf; experiment: Induction of N-terminal 6x-His-tagged BRAF (unknown origin) dimer formation expressed in baculovirus infected Sf9 insect cells co-expressing mouse p50cdc37 assessed as melting temperature at 125 uM by differential scanning calorimetric method
[7] = system: Serine/threonine-protein kinase B-raf (Homo sapiens), P15056 [V600E]; experiment: Induction of N-terminal 6x-His-tagged BRAF V600E mutant (unknown origin) dimer formation expressed in baculovirus infected Sf9 insect cells co-expressing mouse p50cdc37 at 20 uM by sedimentation velocity method
[8] = biological target: T1, Serine/threonine-protein kinase B-raf; experiment: Induction of N-terminal 6x-His-tagged BRAF (unknown origin) dimer formation expressed in baculovirus infected Sf9 insect cells co-expressing mouse p50cdc37 assessed as melting temperature at 75 uM by differential scanning calorimetric method (reference value: 37.84 degC)
[9] = biological target: T1, Serine/threonine-protein kinase B-raf; experiment: Induction of N-terminal 6x-His-tagged BRAF (unknown origin) dimer formation expressed in baculovirus infected Sf9 insect cells co-expressing mouse p50cdc37 assessed as melting temperature at 250 uM by differential scanning calorimetric method (reference value: 37.84 degC)

T1 sequence (P15056 whole entry): as the sequence (P15056 whole entry V600E) above, with E600V counted along it

Row | Compound | Activity [1] | Activity [2] | IC50 [3] | IC50 [4] | Activity [5] | Tm [6] | Activity [7] | Tm [8] | Tm [9]
1 | CCCS(=O)(=O)Nc1ccc(F)c(C(=O)c2c[nH]c3ncc(-c4ccc(Cl)cc4)cc23)c1F | inactive | inactive | – | – | – | – | – | – | –
2 | N#Cc1c(Oc2ccc(F)c(NC(=O)Cc3cccc(C(F)(F)F)c3)c2)ccc2nc(NC(=O)COCCOCCOCCOCCOCCOCCOCC(=O)Nc3nc4ccc(Oc5ccc(F)c(NC(=O)Cc6cccc(C(F)(F)F)c6)c5)c(C#N)c4s3)sc12 | – | – | 352 nM | 732 nM | – | – | – | – | –
3 | N#Cc1c(Oc2ccc(F)c(NC(=O)Cc3cccc(C(F)(F)F)c3)c2)ccc2nc(NC(=O)C3CC3)sc12 | Active | Active | 4.46 nM | 3.23 to 7.11 nM | Active | 68.7 °C | – | – | –
4 | N#Cc1c(Oc2ccc(F)c(NC(=O)Cc3cccc(C(F)(F)F)c3)c2)ccc2nc(NC(=O)COCCOCCOCC(=O)Nc3nc4ccc(Oc5ccc(F)c(NC(=O)Cc6cccc(C(F)(F)F)c6)c5)c(C#N)c4s3)sc12 | inactive | inactive | 73.9 nM | 87.2 to 132 nM | inactive | 38.7 to 59.6 °C | inactive | 38.4 to 58.6 °C | 40.1 to 62.6 °C
5 | COCCOCC(=O)Nc1nc2ccc(Oc3ccc(F)c(NC(=O)Cc4cccc(C(F)(F)F)c4)c3)c(C#N)c2s1 | – | – | – | 5.75 nM | – | – | – | – | –
6 | N#Cc1c(Oc2ccc(F)c(NC(=O)Cc3cccc(C(F)(F)F)c3)c2)ccc2nc(NC(=O)COCCOCCOCCOCC(=O)Nc3nc4ccc(Oc5ccc(F)c(NC(=O)Cc6cccc(C(F)(F)F)c6)c5)c(C#N)c4s3)sc12 | – | – | 168 nM | 616 nM | – | – | – | – | –
7 | N#Cc1c(Oc2ccc(F)c(NC(=O)Cc3cccc(C(F)(F)F)c3)c2)ccc2nc(NC(=O)COCCOCCOCC(=O)Nc3nccs3)sc12 | – | Active | – | 20.3 nM | – | 63.3 °C | – | – | –
8 | N#Cc1c(Oc2ccc(F)c(NC(=O)Cc3cccc(C(F)(F)F)c3)c2)ccc2nc(NC(=O)COCCOCCOCCOCCOCC(=O)Nc3nc4ccc(Oc5ccc(F)c(NC(=O)Cc6cccc(C(F)(F)F)c6)c5)c(C#N)c4s3)sc12 | – | – | 73.8 nM | 85.5 to 90.2 nM | – | – | inactive | – | –
9 | N#Cc1c(Oc2ccc(F)c(NC(=O)Cc3cccc(C(F)(F)F)c3)c2)ccc2nc(NC(=O)COCC(=O)Nc3nc4ccc(Oc5ccc(F)c(NC(=O)Cc6cccc(C(F)(F)F)c6)c5)c(C#N)c4s3)sc12 | – | – | 421 nM | 537 nM | – | – | – | – | –
